In paper PMC5693771 (Bioorganic & medicinal chemistry letters, 2017):
“Also recorded” adds a separate entry of the source.

What was measured:
[1] = tested on: HCV genotype 1b RNA replication; experiment: HCV genotype 1b subgenomic replicon assay in Huh-7 cells; assay type: cell-based, Hepatitis C virus (HCV); settings: for EC90: Hepatitis C virus, GETYPE1B, Huh-7, read-out: Anti HCV activity EC90
Summary of the method: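 Each assay was run in replicate. Values are the mean and SD of three replicates.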

Huh-7 cells = experiment: Cytotoxicity in Huh-7 cells; assay type: cell-based; settings: all four tested cell lines (Huh-7, PBM, CEM, Vero)

Row | SMILES | EC90 [1] [µM] | further results
1 | Nc1ccn([C@@H]2O[C@H](CO)[C@@H](O)C2(Br)Br)c(=O)n1 [Compound 10b] | > 10 | –
2 | CC(C)OC(=O)[C@H](C)N[P@](=O)(OC[C@H]1O[C@@H](n2cnc3c(N)ncnc32)C(Br)(Br)[C@@H]1O)Oc1ccccc1 [Compound 13c] | > 10 | –
3 | CC(C)OC(=O)[C@H](C)N[P@](=O)(OC[C@H]1O[C@@H](n2ccc(=O)[nH]c2=O)C(Br)(Br)[C@@H]1O)Oc1ccccc1 [Compound 13a] | – | Cellular toxicity (in words) (Huh-7 cells): non-toxic; also recorded: no observed toxicity
4 | O=c1ccn([C@@H]2O[C@H](CO)[C@@H](O)C2(Br)Br)c(=O)[nH]1 [Compound 10a] | – | Concentration up to which no antiviral (anti-HCV) activity was shown ([1]; HCV genotype 1b replicon, Huh-7 cells): > 33 µM
5 | CC(C)OC(=O)[C@H](C)N[P@](=O)(OC[C@H]1O[C@@H](n2cnc3c(=O)[nH]c(N)nc32)C(Br)(Br)[C@@H]1O)Oc1ccccc1 [Compound 13d] | > 10 | –
